F508del corr: correctors of CFTR F508del function in bronchial epithelial cells; CFBE cells, YFP halide quenching; stimulated with forskolin plus potentiator P3; % fluorescence drop versus neutral controls; activity (quench increase), % at 7.58 µM; hit rate 0.36% among 350,000;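 active = mean added fluorescence quench of at least 8% versus neutral control, with both replicates also reaching 8%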;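 also: cells transiently co-express mutant CFTR-F508del with the halide-sensitive YFP; corrector assay measuring rescue of mutant channel to the surface after 24 h compound exposure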
FGF22 binding: shifts melting point of recombinant human FGF22; AID 651658; hit rate 1.5% among 340,000; activity (Tm shift, normalised), % at 9.99 µM; recombinant FGF22 thermal shift, SYPRO orange fluorescence; percent of sucrose octasulfate shift, DMSO zero; Q9HCT0;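 active = mean Tm shift, scaled 0 neutral to 100 positive control, at about 1.3% or above, every replicate too, limit read from the data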
Target sequence (Q9HCT0 whole entry, looked up): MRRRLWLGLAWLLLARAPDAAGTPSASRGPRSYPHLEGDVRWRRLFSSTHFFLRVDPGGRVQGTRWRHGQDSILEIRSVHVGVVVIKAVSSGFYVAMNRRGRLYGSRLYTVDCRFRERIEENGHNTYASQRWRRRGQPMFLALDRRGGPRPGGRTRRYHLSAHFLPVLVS
E-sel inducer: E-selectin induction on HUVECs | P16581 | HUVEC E-selectin immunofluorescence imaging; normalized: neutral wells 0, TNF-alpha wells 100 | hit rate 0.37% among 260,000 | activation, % at 7.58 µM;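 active = mean E-selectin-positive cell signal at least 10% of the positive control, reached in at least 60% of replicates, without over 20% cell loss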
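Test system: HUVEC; input: 3,000 HUVEC/well; measured by: immunofluorescence imaging; read-out: % PE-positive cells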
DENV2 CPE rescue: inhibitors of DENV2 cytopathic effect | DENV2-infected cells, cytopathic effect rescue, plate reader | CPE inhibition, % at 9.99 µM | hit rate 1.7% among 350,000; in the data active = CPE inhibition above about 20%, passing the limit was not always enough; tested in BHK-21 cells;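 also: 0% = median of neutral control wells and 100% = median of positive control wells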
ERAP1 HTS inh: inhibitors of human ERAP1 aminopeptidase. hit rate 0.15% among 340,000. AID 652197. Q9NZ08. recombinant ERAP1, Leu-AMC fluorescence, 60 min. inhibition, % at 10.7 µM;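 active = mean replicate inhibition of at least 30%, or all replicates individually reaching that 30% level; inactive = mean below 30% and not every replicate reaching it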;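 also: 0% = neutral control wells and 100% = L-leucinethiol positive control wells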
Numbers without * were called inactive; ? = inconclusive; / = no result shown; ! = repeats disagree. This is a sample that favours compounds with a hit; in the whole collection about 3.7% have one here.

SMILES	F508del corr	FGF22 binding	E-sel inducer	DENV2 CPE rescue	ERAP1 HTS inh
Cn1c(C(=O)N2CCOCC2)cc2c(=O)n3ccccc3nc21	0.6	0.0	-0.4	14.2	57.5*
C=CCNC(=O)COC(=O)c1cc(S(=O)(=O)N2CCCCC2)ccc1Cl	-0.1	43.0*	-0.8	6.1	-2.9
Nc1nc(SCC(=O)NCc2ccccc2)n[nH]1	/	/	/	/	2.5
CC(C)(C)NC(=O)CN(Cc1cccs1)C(=O)CNS(=O)(=O)c1ccc(F)cc1	-0.5	43.2*	/	-0.9	0.6
Cn1cc(CCNC(=O)CCc2nnc(CCCCc3ccccc3)o2)cn1	0.3	0.1	/	-1.3	0.9
O=C(c1ccc(NS(=O)(=O)c2ccc(F)cc2)cc1)N1CCCCC1	-3.8	-0.4	-1.6	0.7	-1.4
O=C1c2ccc3c4c(ccc(c24)C(=O)N1CCCCO)C(=O)N(CCCCO)C3=O	18.2*	0.1	0.4	1.3	3.3
O=C(c1cccnc1)N1C[C@H]2[C@@H](c3ccccc31)[C@@H](CO)N2Cc1ccc2c(c1)OCO2	3.8	-0.5	0.6	25.6*	0.7
O=c1ccc(-c2ccc(S(=O)(=O)Nc3cccc(Br)c3)o2)n[nH]1	-0.5	0.1	/	27.2*	-1.6
CC(C)NC(=O)Nc1ccc2c(c1)C(=O)N([C@@H](C)CO)C[C@H](C)[C@H](CN(C)C(=O)Nc1ccc3c(c1)OCO3)O2	0.3	0.8	0.3	87.3*	4.6
COc1cccc(CN(C)C[C@@H]2OCc3ccccc3-c3c(n(C)c4ccccc34)C(=O)N([C@@H](C)CO)C[C@H]2C)c1	-5.7	0.2	0.0	49.3*!	-1.3
COc1ccc(N(C)S(=O)(=O)c2cccc(C(=O)NC3CCCC3)c2)cc1	4.3	0.1	/	1.2	-1.6
CC(NC(=O)CN1CCN(c2cccc(Cl)c2)CC1)c1ccccc1 (stereo not drawn)	-0.7	0.1	/	44.2*	-2.6
COc1ccc(N2C(=O)CC(c3cc(OC)c(OC)c(OC)c3)CC2=O)cc1	1.8	0.1	/	-4.3	/
COc1ccc(S(=O)(=O)Nc2cccc3c2O[C@H](CN(C)C(=O)Nc2c(C)noc2C)[C@H](C)CN([C@@H](C)CO)C3=O)cc1	0.0	0.4	63.4*	6.9	6.2
C[C@@H]1CN([C@@H](C)CO)C(=O)c2cc(NC(=O)Nc3ccc4c(c3)OCO4)ccc2O[C@H]1CN(C)S(C)(=O)=O	-3.4	-0.4	/	3.5	1.5
CO[C@H]1CN(C)C(=O)c2ccc(NC(=O)C3CCCC3)cc2OC[C@@H](C)N(S(C)(=O)=O)C[C@@H]1C	0.4	0.1	0.0	-3.4	/
C#CCOCCOCCOCCNc1nc(N2CCN(C(=O)[C@H](CCC(=O)O)n3cc([C@@H](N)CO)nn3)CC2)nc(N2CCN(C(=O)[C@H](CCC(=O)O)n3cc([C@@H](N)CCSC)nn3)CC2)n1	-5.1	-0.1	-0.1	11.6	-2.1
COc1ccc(C(C)=O)cc1CS(=O)(=O)CC(=O)NCCc1c[nH]c2ccccc12	12.2*	-0.2	0.3	-6.0	0.2
COCC#Cc1ccc2c(c1)O[C@H](CN(C)S(=O)(=O)c1cccc(OC)c1)[C@@H](C)CN([C@H](C)CO)S2(=O)=O	/	0.1	0.4	0.5	1.2
Cc1cc(C(=O)Nc2cccc3c2O[C@H](CN(C)Cc2ccc4c(c2)OCO4)[C@H](C)CN([C@@H](C)CO)C3=O)n(C)n1	-1.6	/	-10.2	8.0	0.2
COC(=O)CN1CC(=O)N(c2ccccc2)C1=S	1.1	43.1*	0.2	1.5	4.4
O=C(c1ccccc1)N1CC[C@H]2[C@H](CO)Nc3ccc(C#Cc4cccc(F)c4)cc3[C@H]21	-1.0	-0.2	0.3	63.6*	/
COC(=O)c1ccc(Sc2ccccn2)c([N+](=O)[O-])c1	-1.5	0.0	/	87.9*	-2.3
CCCN(C)C[C@@H]1Oc2cc(-c3cccc(C#N)c3)ccc2S(=O)(=O)N([C@H](C)CO)C[C@@H]1C	2.4	-0.4	0.2	-1.8	-1.9
SMILES	F508del corr	FGF22 binding	E-sel inducer	DENV2 CPE rescue	ERAP1 HTS inh
O=C(NCC1CC1)C1(S(=O)(=O)c2ccccc2)CC=CC1	0.5	-0.2	-0.2	21.5*	-4.4
COc1ccccc1N1CCN(Cc2cnc3ccc(Cl)cn23)CC1	-0.5	-0.2	-0.1	32.0*	-1.2
C[C@@H]1CCCCO[C@@H](CN(C)C(=O)CCCN(C)C)[C@H](C)CN([C@H](C)CO)C(=O)c2cc(NC(=O)Nc3ccc4c(c3)OCO4)ccc2O1	2.4	-0.1	0.1	-3.4	/
O=C(COc1ncnc2sccc12)Nc1ccc(F)cc1F	-1.5	43.9*	/	1.1	1.3
CS(=O)(=O)Nc1ccc2c(c1)[C@@H]1C[C@@H](CC(=O)NC3CCCC3)O[C@H](CO)[C@@H]1O2	-1.0	0.0	-0.3	3.6	-3.2
Cc1nn2cc(-c3cccc(Cl)c3)cnc2c1Br	9.5*	0.0	-3.7	?	-0.9
C[C@H](CO)N1C[C@H](C)[C@H](CN(C)C(=O)Nc2ccc3c(c2)OCO3)Oc2ncc(C#CCN(C)C)cc2C1=O	2.6	-0.1	-0.2	3.6	0.2
COCCNC(=O)C1(S(=O)(=O)c2ccccc2)CC=CC1	-0.8	-0.1	0.0	-2.8	3.1
O=C(C[C@@H]1C=C[C@@H](NC(=O)NC2CCCC2)[C@@H](CO)O1)NCc1ccc(F)cc1	-2.4	0.1	-0.1	-0.8	0.0
NS(=O)(=O)c1ccc(NCC2COc3ccccc3O2)c([N+](=O)[O-])c1 (stereo not drawn)	5.7	42.9*	1.9	-7.2	0.7
C[C@H](CO)N1C[C@H](C)[C@@H](CN(C)C(=O)Nc2ccc3c(c2)OCO3)Oc2ccc(NS(=O)(=O)c3ccccc3)cc2CC1=O	0.2	/	0.2	/	/
COc1cc(CC(=O)Nc2ccccc2N2CCOCC2)cc(OC)c1OC	0.2	42.9*	-0.6	16.0	3.7
CC(C)NC(=O)N(C)C[C@@H]1Oc2ccc(NC(=O)Cc3cn(C)c4ccccc34)cc2C(=O)N([C@@H](C)CO)C[C@@H]1C	1.8	0.0	4.8	4.1	1.4
CO[C@@H]1CN(C)C(=O)c2ccc(NC(=O)C3CC3)cc2OC[C@@H](C)N(C(=O)c2ccccc2F)C[C@@H]1C	-1.3	-0.2	0.1	11.1	-0.2
C[C@@H]1CN([C@@H](C)CO)C(=O)c2cc(NC(=O)Nc3ccc4c(c3)OCO4)ccc2O[C@@H](C)CCCCO[C@H]1CN(C)CC1CCCCC1	1.5	1.4*	-0.1	-5.9	-7.5
OC[C@H]1[C@@H](c2ccc(-c3ccc(F)cc3)cc2)[C@@H]2CN(Cc3ccccn3)CCCCN12	-0.4	-0.2	-0.3	29.1*	1.1
COc1ccc(CN(C)C[C@H]2Oc3ccc(NS(=O)(=O)c4c(C)noc4C)cc3C(=O)N([C@@H](C)CO)C[C@@H]2C)cc1	-2.5	0.0	18.9	24.6*	1.6
O=C(C1CCCC1)N1C[C@@H]2[C@H](c3ccccc31)[C@H](CO)N2C(=O)c1cccnc1	-0.8	0.0	0.0	-9.3	-0.6
COc1ccc(NC(=O)Nc2ccc3c(c2)[C@@H]2C[C@@H](CC(=O)NCc4ccccn4)O[C@@H](CO)[C@@H]2O3)cc1	-3.3	-0.1	0.7	5.2	-0.2
